≈ marks a conversion by molar mass, not a printed value.
How the values were obtained:
Plasmodium falciparum [1] = test: Antimalarial activity against chloroquine-sensitive Plasmodium falciparum NF54; format: functional, organism-based
Method in brief: (§1)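 IC50 (ng/mL) against P. falciparum blood stages, K1 (chloroquine-resistant) and NF54 (chloroquine-sensitive), reported as the mean of n = 2-3 determinations; individual measurements generally within 50% of each other.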

Plasmodium berghei = test: Antimalarial activity as reduced parasitaemia against Plasmodium berghei infected NMRI mice (Mus musculus) at 100 mg/kg peroral dose 3 days post-infection; format: functional; set-up: scale not given: the % may be the effect or the level left; conditions: route oral
Method in brief: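 Groups of three NMRI mice infected with P. berghei were dosed orally 1 day after infection with 100 mg/kg, dissolved or suspended in 3% ethanol/7% Tween-80 vehicle. Percent reduction in parasitemia was read on day 3 post-infection against an untreated control group; individual measurements generally within 10%.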

Plasmodium falciparum [2] = test: Antimalarial activity against chloroquine-resistant Plasmodium falciparum K1; format: functional, organism-based; method in brief: as §1
Plasmodium falciparum [3] = test: Antimalarial activity against Plasmodium falciparum; format: functional, organism-based
Method in brief: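 In vitro assay against chloroquine-resistant K1 and chloroquine-sensitive NF54 strains of P. falciparum. IC50 is reported in ng/mL as the mean of 2-3 determinations per strain, and individual measurements generally differed by less than 50%.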

Row | IC50 (Plasmodium falciparum [3]) [µg/mL] | Structure (SMILES) | IC50 (Plasmodium falciparum [1]) [µg/mL] | Activity (Plasmodium berghei) [%] | IC50 (Plasmodium falciparum [2]) [µg/mL]
1 | – | CCCC1(CCC)CC2(OO1)C1CC3CC(C1)CC2C3 (stereo not drawn) | 0.12 (≈ 0.431 µM) | 6 | 0.12 (≈ 0.431 µM)
2 | > 1 | OC1(CC2(O)C3CC4CC(C3)CC2C4)CCCCC1 (stereo not drawn) | – | – | –
3 | – | C1CCC2(CC1)CC1(CCCCC1)OO2 | 0.11 (≈ 0.523 µM) | 0 | 0.041 (≈ 0.195 µM)
4 | – | CC(C)(C)C1CCC2(CC1)CC1(CCCC1)OO2 (stereo not drawn) | 0.18 (≈ 0.713 µM) | 45 | 0.13 (≈ 0.515 µM)
5 | – | CC1(CCCO)CC2(CCCCC2)OO1 (stereo not drawn) | 0.08 (≈ 0.373 µM) | 0 | 0.05 (≈ 0.233 µM)
6 | – | CC1(CCC(=O)O)CC2(CCCCC2)OO1 (stereo not drawn) | > 1 | 0 | > 1
7 | – | CC(C)(C)C1CCC2(CC1)CC1(CCCCC1)OO2 (stereo not drawn) | 0.12 (≈ 0.45 µM) | 30 | 0.063 (≈ 0.236 µM)
8 | – | c1ccc(C2CC3(CCCCC3)OO2)cc1 (stereo not drawn) | 0.66 (≈ 3.02 µM) | 0 | 0.44 (≈ 2.02 µM)
9 | – | c1ccc(C2CCC3(CC2)CC2(CCCCC2)OO3)cc1 (stereo not drawn) | 0.093 (≈ 0.325 µM) | 84 | 0.041 (≈ 0.143 µM)
10 | – | C1CCC2(CC1)CC1(OO2)C2CC3CC(C2)CC1C3 (stereo not drawn) | 0.66 (≈ 2.52 µM) | 0 | 0.77 (≈ 2.93 µM)
11 | – | CCOC(=O)CCC1(C)CC2(CCCCC2)OO1 (stereo not drawn) | 0.081 (≈ 0.316 µM) | 18 | 0.048 (≈ 0.187 µM)
12 | – | c1ccc(C2CCC3(CC2)CC2(CCCC2)OO3)cc1 (stereo not drawn) | 0.083 (≈ 0.305 µM) | 49 | 0.038 (≈ 0.14 µM)
13 | – | C1CCC2(CC1)CC1(CCCC1)OO2 | 0.062 (≈ 0.316 µM) | 0 | 0.041 (≈ 0.209 µM)
14 | – | CCCC1(CCC)CC2(CCCCC2)OO1 | 0.36 (≈ 1.59 µM) | 0 | 0.23 (≈ 1.02 µM)
15 | – | c1ccc(C2CCC3(CC2)CC2(OO3)C3CC4CC(C3)CC2C4)cc1 (stereo not drawn) | > 1 | 0 | > 1
